The EC50 is the concentration giving half of the maximal effect. Low values mean a more potent agent, high ones a less potent agent.

Here are results for three molecules from paper PMC7368294 (Proceedings of the National Academy of Sciences of the …, 2020).

Each structure is given as a SMILES string. Where two headings read alike, the source gives them in different places.

The target of experiment [1] is T1, Dα1/Dα2/Dβ1/Dβ2 nAChR (Drosophila melanogaster, UniProt P04755+P09478+P17644+P25162). In words: cell-based. The arrangement: species or system Xenopus laevis oocytes.
For experiment [2], the target named is T2, Dα1/Dβ1/Dβ2 nAChR (Drosophila melanogaster, UniProt P04755+P09478+P25162).
T2 sequence (P09478 22-567): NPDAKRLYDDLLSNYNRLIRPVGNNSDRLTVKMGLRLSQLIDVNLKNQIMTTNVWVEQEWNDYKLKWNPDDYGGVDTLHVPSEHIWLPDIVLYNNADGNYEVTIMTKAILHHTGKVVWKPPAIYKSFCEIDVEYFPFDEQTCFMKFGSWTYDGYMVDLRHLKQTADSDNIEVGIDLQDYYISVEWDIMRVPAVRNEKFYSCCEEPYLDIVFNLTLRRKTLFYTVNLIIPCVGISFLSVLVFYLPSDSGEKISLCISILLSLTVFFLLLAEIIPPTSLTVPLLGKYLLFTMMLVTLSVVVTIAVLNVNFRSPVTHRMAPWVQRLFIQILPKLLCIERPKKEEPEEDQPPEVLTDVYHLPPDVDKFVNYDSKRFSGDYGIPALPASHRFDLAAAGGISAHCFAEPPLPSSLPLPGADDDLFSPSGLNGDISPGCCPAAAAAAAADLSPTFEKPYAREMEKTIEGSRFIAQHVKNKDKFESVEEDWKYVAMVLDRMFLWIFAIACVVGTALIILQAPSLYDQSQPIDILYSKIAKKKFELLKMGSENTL
T2 sequence (P04755 25-521): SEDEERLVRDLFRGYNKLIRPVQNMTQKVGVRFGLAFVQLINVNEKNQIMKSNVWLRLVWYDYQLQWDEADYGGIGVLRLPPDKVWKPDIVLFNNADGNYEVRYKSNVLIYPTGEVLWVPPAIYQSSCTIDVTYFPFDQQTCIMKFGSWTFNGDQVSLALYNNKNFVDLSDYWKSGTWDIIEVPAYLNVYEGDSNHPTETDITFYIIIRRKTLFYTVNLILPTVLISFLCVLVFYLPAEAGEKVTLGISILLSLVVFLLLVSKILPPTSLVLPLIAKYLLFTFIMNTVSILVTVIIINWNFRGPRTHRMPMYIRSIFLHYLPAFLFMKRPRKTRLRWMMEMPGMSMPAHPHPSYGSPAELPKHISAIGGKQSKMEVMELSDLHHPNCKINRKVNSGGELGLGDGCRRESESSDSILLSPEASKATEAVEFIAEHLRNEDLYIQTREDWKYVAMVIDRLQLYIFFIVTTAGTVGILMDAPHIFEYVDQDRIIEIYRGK
T2 sequence (P25162 19-519): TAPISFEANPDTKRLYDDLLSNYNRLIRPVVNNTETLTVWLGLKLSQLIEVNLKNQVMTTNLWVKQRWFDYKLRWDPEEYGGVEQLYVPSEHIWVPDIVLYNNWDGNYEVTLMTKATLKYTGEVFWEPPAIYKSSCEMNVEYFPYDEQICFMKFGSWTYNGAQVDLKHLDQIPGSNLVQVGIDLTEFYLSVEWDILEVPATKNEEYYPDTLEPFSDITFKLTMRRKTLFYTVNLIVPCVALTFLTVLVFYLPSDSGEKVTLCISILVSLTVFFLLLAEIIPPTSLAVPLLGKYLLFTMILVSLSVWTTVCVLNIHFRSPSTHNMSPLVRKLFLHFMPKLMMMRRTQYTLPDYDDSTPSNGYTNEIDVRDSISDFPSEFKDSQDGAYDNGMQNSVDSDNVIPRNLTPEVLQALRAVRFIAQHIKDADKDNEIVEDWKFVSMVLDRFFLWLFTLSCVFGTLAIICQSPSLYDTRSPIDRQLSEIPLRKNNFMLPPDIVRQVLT
Briefly: cell-based. The arrangement: species or system Xenopus laevis oocytes. Conditions: Oocyte.

The target of experiment [3] is Amα1/Amα2/Amα8/Amβ1 nAChR (Apis mellifera, UniProt A0A7M7MMZ9+A0A8U0WQ70+A0A8U0WQC0+A0A8U0WQD1). In words: cell-based. The arrangement: species or system Xenopus laevis oocytes. As to conditions: Oocyte.
Experiment [4] has as its target T3, Dα1/Dβ1 nAChR (Drosophila melanogaster, UniProt P04755+P09478).
T3 sequence (P09478 22-567): T2 sequence (P09478 22-567)
T3 sequence (P04755 25-521): T2 sequence (P04755 25-521)
In words: two-electrode voltage clamp of Xenopus oocytes, agonist concentration-response. The format is cell-based. In outline: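 Oocytes were collagenase-defolliculated, injected with subunit and cofactor cRNAs (100 ng⋅μL−1 each) and kept 3–7 d at 16 °C. Cells were clamped at −100 mV and perfused with saline containing 0.5 μM atropine. Agonists were applied 5 s at 3-min intervals after stable 100 μM ACh responses. Peak currents were normalized to 100 μM ACh and Hill-fitted. n = 5, ≥2 frogs; DMSO <0.1%.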
On the technique in general: Two-electrode voltage clamp is typically applied to oocytes expressing channels or transporters.

Experiment [5] deals with T1, Dα1/Dα2/Dβ1/Dβ2 nAChR. In words: two-electrode voltage clamp of Xenopus oocytes, agonist concentration-response. In kind it is cell-based.
For experiment [6], the target named is T3, Dα1/Dβ1 nAChR. In words: cell-based. The arrangement: species or system Xenopus laevis oocytes.
For the next experiment, the target named is T4, Dα1/Dα2/Dβ1 nAChR (Drosophila melanogaster, UniProt P04755+P09478+P17644).
T4 sequence (P09478 22-567): T2 sequence (P09478 22-567)
T4 sequence (P17644 22-576): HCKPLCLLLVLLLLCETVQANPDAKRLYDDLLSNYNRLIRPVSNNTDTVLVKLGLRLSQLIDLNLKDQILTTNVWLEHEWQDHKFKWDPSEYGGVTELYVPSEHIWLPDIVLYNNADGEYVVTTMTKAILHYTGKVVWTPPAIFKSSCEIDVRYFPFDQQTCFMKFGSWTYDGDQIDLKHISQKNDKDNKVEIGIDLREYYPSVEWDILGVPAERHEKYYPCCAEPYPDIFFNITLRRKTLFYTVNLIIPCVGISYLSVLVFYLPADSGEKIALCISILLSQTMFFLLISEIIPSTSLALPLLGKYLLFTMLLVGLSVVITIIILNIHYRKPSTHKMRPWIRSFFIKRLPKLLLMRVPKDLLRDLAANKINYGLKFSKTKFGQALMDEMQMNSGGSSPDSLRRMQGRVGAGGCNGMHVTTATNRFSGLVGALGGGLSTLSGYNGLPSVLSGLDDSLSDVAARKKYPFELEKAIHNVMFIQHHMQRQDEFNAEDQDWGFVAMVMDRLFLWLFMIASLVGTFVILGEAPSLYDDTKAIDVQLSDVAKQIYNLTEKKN
T4 sequence (P04755 25-521): T2 sequence (P04755 25-521)
Briefly: two-electrode voltage clamp of Xenopus oocytes, agonist concentration-response. In kind it is cell-based.

For experiment [7], the target named is T2, Dα1/Dβ1/Dβ2 nAChR. Described as above. The format is cell-based.

Chain of Amα1/Amα2/Amα8/Amβ1 nAChR (A0A7M7MMZ9 44-627): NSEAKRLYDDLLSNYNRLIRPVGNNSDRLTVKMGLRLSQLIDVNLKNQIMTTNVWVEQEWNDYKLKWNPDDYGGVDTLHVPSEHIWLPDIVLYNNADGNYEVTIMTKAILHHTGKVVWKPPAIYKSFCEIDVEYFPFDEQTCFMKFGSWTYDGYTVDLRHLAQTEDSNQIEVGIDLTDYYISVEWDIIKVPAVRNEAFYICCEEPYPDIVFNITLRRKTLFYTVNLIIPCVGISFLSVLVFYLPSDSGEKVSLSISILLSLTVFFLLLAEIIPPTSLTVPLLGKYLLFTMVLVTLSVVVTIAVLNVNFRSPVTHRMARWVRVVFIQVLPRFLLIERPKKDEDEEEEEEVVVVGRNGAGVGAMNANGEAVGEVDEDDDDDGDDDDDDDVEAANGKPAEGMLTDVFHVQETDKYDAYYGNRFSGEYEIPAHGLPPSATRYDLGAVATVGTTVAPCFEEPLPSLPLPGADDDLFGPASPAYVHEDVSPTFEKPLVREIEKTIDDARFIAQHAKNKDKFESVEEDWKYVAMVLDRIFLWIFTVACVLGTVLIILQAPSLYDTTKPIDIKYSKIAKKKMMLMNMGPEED
Chain of Amα1/Amα2/Amα8/Amβ1 nAChR (A0A8U0WQD1 18-541): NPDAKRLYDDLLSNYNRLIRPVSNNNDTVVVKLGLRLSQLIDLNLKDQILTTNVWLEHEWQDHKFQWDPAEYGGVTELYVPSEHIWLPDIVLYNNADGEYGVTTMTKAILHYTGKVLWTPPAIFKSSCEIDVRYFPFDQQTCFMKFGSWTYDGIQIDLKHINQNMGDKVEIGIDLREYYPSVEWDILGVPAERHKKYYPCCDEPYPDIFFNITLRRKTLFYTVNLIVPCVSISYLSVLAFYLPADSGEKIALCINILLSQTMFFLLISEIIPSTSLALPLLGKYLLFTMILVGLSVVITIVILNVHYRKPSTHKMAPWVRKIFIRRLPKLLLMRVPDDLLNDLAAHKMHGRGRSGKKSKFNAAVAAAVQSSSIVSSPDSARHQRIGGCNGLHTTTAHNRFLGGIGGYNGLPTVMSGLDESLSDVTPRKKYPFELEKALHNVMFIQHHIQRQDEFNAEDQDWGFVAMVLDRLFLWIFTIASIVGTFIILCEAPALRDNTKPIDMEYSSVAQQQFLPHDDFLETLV
Chain of Amα1/Amα2/Amα8/Amβ1 nAChR (A0A8U0WQ70 25-537): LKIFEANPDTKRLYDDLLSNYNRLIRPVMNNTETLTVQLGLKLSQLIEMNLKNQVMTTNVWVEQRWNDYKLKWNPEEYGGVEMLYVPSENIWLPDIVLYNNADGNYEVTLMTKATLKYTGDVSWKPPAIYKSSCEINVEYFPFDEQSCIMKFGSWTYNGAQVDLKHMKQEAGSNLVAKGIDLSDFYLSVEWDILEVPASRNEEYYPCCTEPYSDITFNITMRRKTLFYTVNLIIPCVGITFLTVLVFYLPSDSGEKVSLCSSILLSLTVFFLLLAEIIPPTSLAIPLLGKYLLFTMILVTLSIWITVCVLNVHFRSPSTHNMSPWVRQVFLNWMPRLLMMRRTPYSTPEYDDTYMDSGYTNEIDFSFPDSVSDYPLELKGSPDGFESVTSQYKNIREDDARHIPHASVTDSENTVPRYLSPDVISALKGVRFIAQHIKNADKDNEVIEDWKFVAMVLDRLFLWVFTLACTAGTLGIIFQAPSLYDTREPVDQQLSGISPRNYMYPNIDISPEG
Chain of Amα1/Amα2/Amα8/Amβ1 nAChR (A0A8U0WQC0 25-520): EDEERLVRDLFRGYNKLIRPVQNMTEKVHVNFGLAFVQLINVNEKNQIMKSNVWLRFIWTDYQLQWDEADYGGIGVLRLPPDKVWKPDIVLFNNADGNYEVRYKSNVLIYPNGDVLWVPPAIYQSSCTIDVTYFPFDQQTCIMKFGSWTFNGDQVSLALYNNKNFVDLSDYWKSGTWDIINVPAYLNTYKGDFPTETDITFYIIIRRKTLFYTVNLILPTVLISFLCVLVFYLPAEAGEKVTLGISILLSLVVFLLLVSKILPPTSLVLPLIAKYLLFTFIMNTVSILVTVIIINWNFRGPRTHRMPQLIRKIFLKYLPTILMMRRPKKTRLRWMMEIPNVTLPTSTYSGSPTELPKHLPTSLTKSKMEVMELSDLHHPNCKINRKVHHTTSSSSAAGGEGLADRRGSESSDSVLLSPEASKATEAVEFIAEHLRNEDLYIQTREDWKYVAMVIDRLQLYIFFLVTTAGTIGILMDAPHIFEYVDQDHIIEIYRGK

Regarding `CN/C(=N\[N+](=O)[O-])NCc1cnc(Cl)s1` [clothianidin], the results for the EC50 at Dα1/Dα2/Dβ1/Dβ2 nAChR [1] and on Dα1/Dβ1 nAChR [4] were 309 nM and 61.7 nM, respectively. The results for the Emax (at Dα1/Dβ1/Dβ2 nAChR [2] (read-out: Clothianidin / Imax / ND); in experiment [3] (read-out: Clothianidin / Imax)) were 41.1 ± 1.1% and 76.6 ± 2.4%, respectively.

As to `O=[N+]([O-])NC1=NCCN1Cc1ccc(Cl)nc1` [imidacloprid], the half-maximal effective concentration (EC50) on Dα1/Dα2/Dβ1/Dβ2 nAChR [5] is 120 nM; at Dα1/Dβ1 nAChR [6], 174 nM; on Dα1/Dα2/Dβ1 nAChR, 407 nM; at Dα1/Dβ1/Dβ2 nAChR [7] it was 107 nM. The Emax at Dα1/Dβ1/Dβ2 nAChR [2] (read-out: Imidacloprid / Imax) is 24.4 ± 2.2%; in experiment [3] (read-out: Imidacloprid / Imax), 7 ± 0.5%.

As to `N#C/N=C1\SCCN1Cc1ccc(Cl)nc1` [thiacloprid], the concentration giving a half-maximal response (EC50) at Dα1/Dα2/Dβ1/Dβ2 nAChR [5] is 70.8 nM; on Dα1/Dα2/Dβ1 nAChR, 234 nM; at Dα1/Dβ1 nAChR [4], 22.9 nM; at Dα1/Dβ1/Dβ2 nAChR [7], 18.6 nM. Moreover, the Emax at Dα1/Dβ1/Dβ2 nAChR [2] (read-out: Thiacloprid / Imax) worked out at 5.6 ± 0.5%; in experiment [3] (read-out: Thiacloprid / Imax) it was 3.7 ± 0.3%.
